Bioassay records as filed in PubChem BioAssay.
procasp3 activ – activates human procaspase-3 | P42574 | recombinant procaspase-3 D3A, Ac-DEVD-pNA absorbance 405 nm | activation, % at 8.5 µM | hit rate 0.11% among 330,000 | AID 463141;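 active = activation above the mean of all tested compounds plus 3 SD, cut at about 21% in these data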;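 also: 0% = DMSO alone and 100% = DMSO wells spiked with extra 5 µM PC-3 D3A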
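Assay system – Procaspase-3 D3A mutant · Benchmarks – DMSO low control, extra-enzyme high control · Technique – 405 nm absorbance of p-nitroaniline, reads at 0 and 120 min · Doses – 8.5 µM nominal · Measure – % activation between DMSO and enzyme-spiked controls · Also added – Ac-DEVD-pNA chromogenic peptide substrate · Schedule – 1 h compound preincubation, 2 h substrate hydrolysis at 25 °C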
ASAP1 inh – blocks human ASAP1-stimulated Arf1 GTP hydrolysis. Q9ULH1. GDP FP detection. AID 624377. hit rate 0.19% among 360,000. inhibition, % at 16.5 µM; in the data active = inhibition above about 25%;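 also: 0% = vehicle with enzyme and substrate and 100% = no enzyme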
Target sequence (Q9ULH1 325-724 limits assumed): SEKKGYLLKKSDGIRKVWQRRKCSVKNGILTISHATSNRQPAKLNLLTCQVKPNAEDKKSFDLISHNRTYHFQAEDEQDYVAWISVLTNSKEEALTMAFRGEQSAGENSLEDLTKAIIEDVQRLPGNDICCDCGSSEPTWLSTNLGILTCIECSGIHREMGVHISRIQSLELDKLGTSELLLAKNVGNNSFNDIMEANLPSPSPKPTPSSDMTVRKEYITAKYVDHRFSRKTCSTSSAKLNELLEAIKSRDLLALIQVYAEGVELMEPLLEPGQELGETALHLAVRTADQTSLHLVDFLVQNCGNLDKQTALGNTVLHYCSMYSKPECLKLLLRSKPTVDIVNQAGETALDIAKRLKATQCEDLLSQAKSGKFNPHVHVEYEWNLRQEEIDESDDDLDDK
LANA-H2A inh – blocks KSHV LANA binding to histone H2A/H2B | inhibition, % (concentration not given with the values) | hit rate 0.6% among 320,000 | AID 2629 | cell-free LANA-H2A/H2B peptide, fluorescence polarization; in the data active = inhibition mostly above about 10%, no sharp cut-off; inactive = mostly below about 6.7%
ARFGAP1 inhibitor – rat ARFGAP1 inhibition | hit rate 0.26% among 360,000 | AID 651572 | Q62848 | Arfgap1-stimulated ARF1 GTP hydrolysis, GDP FP detection | inhibition, % at 16.5 µM;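 active = inhibition above a per-plate limit, mean inhibition of low control wells plus 3 SD, cut at about 25% in these data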;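 also: 0% = DMSO wells with enzyme and 100% = wells lacking Arfgap1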
Target sequence (Q62848 1-136 limits assumed): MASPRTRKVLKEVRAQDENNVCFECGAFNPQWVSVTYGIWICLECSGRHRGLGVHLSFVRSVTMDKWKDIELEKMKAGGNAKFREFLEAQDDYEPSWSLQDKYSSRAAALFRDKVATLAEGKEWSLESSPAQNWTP
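Repeats: one replicate per compound; assay system: rat Arfgap1 catalytic domain, aa 1-136; times: enzyme reaction 120 min at 25 °C after 20 min preincubation; detection: FP of antibody-bound GDP Alexa 633 tracer, ex 620/em 688 nm; benchmarks: high control wells lacking Arfgap1, low control full reaction with DMSO; reagent: human ARF1(Δ1-17)-GTP substrate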
Yeast superoxide – lowers age-related superoxide in aged yeast cells; hit rate 0.18% among 330,000; superoxide response (% of plate mean), % at 10 µM; AID 2690; S. cerevisiae aged cells, superoxide DHE fluorescence; hits give low values;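 active = superoxide response under a set limit, about three screen SD below normal, cut at about 65% in these data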;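 also: yeast aged for seven days with compound at 30 °C before DHE staining; 100% = average MFI of all compound-treated wells on the plate with controls excluded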
procasp7 counter – activates human procaspase-7, counter-screen for procaspase-3 activators; recombinant procaspase-7, Ac-DEVD-pNA absorbance 405 nm; D23A/D198A/D206A triple mutant, cannot self-cleave; scale: DMSO 0, 5 µM enzyme 100; activation, % at 8.5 µM; hit rate 0.093% among 330,000;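 active = percent activation above the screen-wide mean plus 3 SD, cut at about 25% in these data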
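Assay system – Uncleavable procaspase-7 mutant enzyme · Quantity – 2 µM procaspase-7 mutant as dispensed · Times – 1 h preincubation, 2 h reaction · Dosing – single nominal 8.5 µM compound dose, 0.8% DMSO final · Buffer or medium – Zinc-free 50 mM HEPES buffer, pH 7.4, with NaCl and Triton X-100 · Detection – Epi-absorbance of released pNA at 405 nm, two timepoints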
* = called active by the depositor; nt = no result given; + = active, no number; ! = repeats disagree. A selection: hits, their analogues and other compounds. The true share with any hit is near 1.2%.

SMILES	procasp3 activ	ASAP1 inh	LANA-H2A inh	ARFGAP1 inhibitor	Yeast superoxide	procasp7 counter
O=[N+]([O-])c1ccc(Sc2cccc3cccnc23)c2cccnc12	8.3	5.9	-3.6	-1.9	109.3	1.8
O=C1c2cccc3c(N4CCCCC4)ccc(c23)C(=O)N1CCO	-7.3	0.0	48.8*	8.3	103.9	-3.5
O=C(CSC1=NS(=O)(=O)c2cc(Cl)ccc2N1)c1ccc(Cl)cc1	-1.3	2.1	nt	-5.8	100.2	8.8
CCOC(=O)CNC(=O)N(CCOC)CC1CCCN(C2Cc3ccccc3C2)C1 (stereo not drawn)	1.1	0.4	-5.7	-11.1	94.2	-6.4
COc1ccccc1C(=O)N1c2ccccc2Sc2ccccc21	-9.9	-3.2	0.6	4.8	110.8	-0.3
COc1ccccc1C(=O)N1CCC2CCN(C(=O)OC(C)(C)C)C2C1 (stereo not drawn)	nt	5.0	nt	6.0	nt	nt
Cn1c(=O)[nH]c(=O)c2c1nc(Br)n2CCCO	-3.2	-0.3	4.4*	3.8	131.0	-9.8
COc1ccc(CCNC(=O)C(=O)NCC2CCCO2)cc1OC (stereo not drawn)	9.1	1.6	40.6*	-3.6	91.1	-4.1
O=C(CN1CCN(c2ccccc2F)CC1)NCc1ccccc1	6.3	-8.0	32.9*	-6.0	97.0	-7.9
O=C(OCC(=O)N1CCc2ccccc21)c1nc(Cl)ccc1Cl	-1.9	6.9	-1.0	-0.9	98.9	1.9
Cc1cc(C)c(S(=O)(=O)c2ccc(Cl)cc2)c(=O)[nH]1	-1.5	-2.4	1.9	-2.8	111.9	9.0
C[C@H](CO)N1C[C@H](C)[C@@H](CN(C)S(=O)(=O)c2ccc(F)cc2)Oc2ccc(NC(=O)Nc3ccc(C(F)(F)F)cc3)cc2C1=O	1.1	19.7	-2.4	6.3	77.8	6.1
COC(=O)CCc1nc2c(C#N)c(-c3ccc(Cl)cc3)ccn2n1	3.4	-21.5	6.4	1.4	97.0	-1.9
NC(=O)C1CCN(C(c2ccccc2Cl)c2nnnn2Cc2ccc3c(c2)OCO3)CC1 (stereo not drawn)	1.2	3.0	25.9*	2.6	98.1	9.3
CN(CC(=O)N1CCCC1)S(=O)(=O)c1ccc2ccccc2c1	4.1	7.9	17.3*	-3.8	104.2	1.2
CCN(CC)CCCN(Cc1cc2cc3c(cc2[nH]c1=O)OCO3)C(=S)NCCCN(C)C	-1.6	6.0	-4.1	8.5	99.6	0.7
COC(=O)c1ccc(C(=O)N2CCCC(CNC(=O)c3ccccc3Cl)C2)cc1 (stereo not drawn)	1.2	-2.2	0.3	1.6	115.2	-5.3
CCCCNC(=O)N1CCc2ccccc2C1	-2.8	-12.6	-1.6	1.2	100.4	1.8
CSc1ccc(CN2CCC(C)(Oc3ccccc3F)C2)cc1 (stereo not drawn)	nt	-1.3	nt	22.6	nt	nt
CN(C)CC(C)(C)CNS(=O)(=O)c1ccc(Cl)c(Cl)c1	-9.5	-8.5	-3.4	-12.0	91.5	2.6
O=C(/C=C/Nc1ccccc1)c1ccc(Cl)cc1Cl	-9.3	3.6	5.1*	-2.2	109.1	-15.7
O=C(NN1C(=O)C2C3C=CC(C4CC34)C2C1=O)c1ccc(Cl)c(Cl)c1 (stereo not drawn)	0.4	7.5	1.0	-4.3	108.3	6.1
O=C(OCCN1C(=O)c2cccc3c(N4CCOCC4)ccc(c23)C1=O)c1cccc(Cl)c1	-23.6	nt	36.8*	nt	88.4	-15.3
O=C(Cc1c[nH]c2ccccc12)NCc1ccncc1	4.9	-20.6	0.4	-3.6	106.3	-1.3
O=C(NCC1(N2CCCCC2)CCCCC1)c1cccc(S(=O)(=O)Nc2ccc(F)cc2)c1	3.6	-14.3	23.2*	-11.7	83.5	-0.8
CCc1cc2c(nc1CC)CCCN2Cc1ccccc1C(F)(F)F	nt	4.4	nt	0.6	nt	nt
CC[C@@]1(C(=O)OC)N[C@H](CN(C)C(=O)Nc2ccc(OC)cc2)[C@@H]2C(=O)N(Cc3ccccc3)C(=O)[C@@H]21	2.9	-6.5	+	-0.1	94.6	13.9
